Assay results of several laboratories.
Lines come from different studies, so protocols differ. In brackets after ≈: the same amount, converted by molar mass.

CNC(=S)NN=Cc1ccc(F)cc1
IC50 (Leishmania major; parasite growth, MTT; 72 h, promastigote): 346 µM

CC(=O)NC[C@H]1CN(c2ccc(N3CCOCC3)c(F)c2)C(=O)O1
MIC50 (Enterococcus faecalis; microbial growth, broth dilution; clinical isolate): 0.5 µg/mL (≈ 1.48 µM)

CCC(=CCc1c(O)cc2c(c1O)C(=O)C[C@@H](c1ccccc1O)O2)CC
inhibition (HeLa; cell growth or viability, MTT; 3.75 µM, 48 h): -0.655%

CN[C@H](CC(C)C)C(=O)N[C@H]1C(=O)N[C@@H](CC(N)=O)C(=O)N[C@H]2C(=O)N[C@H]3C(=O)N[C@H](C(=O)N[C@H](C(=O)O)c4cc(O)cc(O)c4-c4cc3ccc4O)[C@H](O)c3ccc(c(Cl)c3)Oc3cc2cc(c3O[C@@H]2O[C@H](CO)[C@@H](O)[C@H](O)[C@H]2O[C@H]2C[C@](C)(N)[C@H](O)[C@H](C)O2)Oc2ccc(cc2Cl)[C@H]1O
MIC (Enterococcus faecalis; microbial growth, agar dilution; ATCC29212): 2 µg/mL (≈ 1.38 µM)

CCOC(=O)c1cc(-c2ccc(OCC)cc2)oc1-c1ccc(Cl)cc1
EC50 (U2OS; cell growth or viability, MTT; 48 h): 190 µM

CCC(=CCc1c(O)cc2c(c1O)C(=O)CC(c1ccc(O)cc1)O2)CC (stereo in doubt)
inhibition (HeLa; cell growth or viability, MTT; 1.563 µM, 48 h): 2.57%

COc1ccc(Nc2cnnc3cc(-c4ccc(N5CCN(C)CC5)cc4)ccc23)nc1
EC50 (Leishmania major; parasite growth; intracellular, amastigote): 6 µM

CNC(=S)NN=Cc1ccc(O)c(OC)c1
IC50 (Leishmania major; parasite growth, MTT; 72 h, promastigote): 38.3 µM

C=C[C@]1(C)C[C@@H](OC(=O)CS[C@@H]2C[C@H]3CC[C@@H](C2)N3C)[C@]2(C)[C@H](C)CC[C@]3(CCC(=O)[C@H]32)[C@@H](C)[C@@H]1O
MIC50 (Enterococcus faecalis; microbial growth; clinical isolate): > 128 µg/mL

CN1CCN(c2ncc(-c3ccc4nncc(Nc5ncccn5)c4c3)cn2)CC1
EC50 (Leishmania major; parasite growth; intracellular, amastigote): > 25 µM
